From paper PMC3099476 (Toxicology and applied pharmacology, 2011)

What was measured:
B6C3F1 male mice [1] = assay: Serum ALT in APAP toxicity; type: in vivo, mouse
B6C3F1 male mice [2] = assay: Liver histology necrosis score; type: in vivo, mouse; details: score 0 absent to 4 severe
Outline: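 Six-week male B6C3F1 mice, fasted overnight, dosed at 0800 with the analgesic hepatotoxicant IP, then immediately the test compound (MPT inhibitor, 50 or 10 mg/kg IP) or vehicle. Hepatotoxicant was 200 mg/kg IP in the 10 mg/kg arm. Saline controls included; 3–6 mice per group. Killed at 4 h. Liver H&E sections scored blind by three reviewers, 0 (absent) to 4 (severe); mean ± SE.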

[3] = system: APAP protein adducts in liver; assay: Hepatic APAP protein adducts; type: in vivo, mouse
HIF-1α = details: B6C3F1 male mice with APAP toxicity; 1 h; ref James et al., 2006; cited from earlier work
[4] = APAP 200 mg/kg IP followed by pimonidazole 60 mg/kg IP vs APAP/vehicle, 1 h

Row | Compound | ALT vs saline (B6C3F1 male mice [1]; APAP 200 mg/kg IP followed by CYC 10 mg/kg IP or vehicle, 4 h) | Serum ALT, time course (B6C3F1 male mice [1]; APAP 200 mg/kg IP, at 2, 4, 8, 24 and 48 h, vs saline) | Serum ALT levels (B6C3F1 male mice [1]; APAP 15, 30, 100, or 200 mg/kg IP, sacrificed at 1 h, vs saline) | Serum ALT vs saline (B6C3F1 male mice [1]; APAP followed by CYC 50 mg/kg IP or vehicle, 4 h) | Necrosis Scores at 4 hours, Mean (B6C3F1 male mice [2]; Table 1A, CYC 50 mg/kg experiment) | Necrosis Scores at 4 hours, Mean (B6C3F1 male mice [2]; Table 1B, CYC 10 mg/kg experiment) | Hepatic APAP protein adducts vs saline ([3]; APAP followed by CYC 50 mg/kg IP or vehicle, 1, 2, and 4 h) | Hepatic protein adducts vs saline ([3]; APAP/veh or APAP/CYC 10 mg/kg, 1 h) | APAP protein adducts ([3]; APAP/veh or APAP/CYC 10 mg/kg, 4 h (data not shown)) | Hepatic APAP protein adduct levels ([3]; separate experiment, APAP/veh or APAP/CYC 10 mg/kg, 1 h) | HIF-1α induction (HIF-1α) | Serum ALT (B6C3F1 male mice [1]; [4]) | Hepatic APAP protein adducts [3, 4] | Effect of pimonidazole on APAP metabolism ([3]; pimonidazole 60 mg/kg IP after APAP 200 mg/kg IP, 1 h)
1 | CC(=O)Nc1ccc(O)cc1 [APAP, N-acetyl-p-aminophenol] | significantly increased | significantly increased above saline | No significant changes | significantly increased | 3 | 2 | increased | increased above saline | comparable | elevated | induction of HIF-1α |  |  | 
2 | O=[N+]([O-])c1nccn1CC(O)CN1CCCCC1 (centres unmarked) [pimonidazole] |  |  |  |  |  |  |  |  |  |  |  | comparable | comparable | no inhibitory affect on APAP metabolism
